Bioassay records (PubChem BioAssay)
MrgX1 antag: antagonists of human MrgX1 receptor; Q96LB2; MRGX1-HEK293 calcium flux, Fluo-4, BAM8-22 antagonism; stronger effect = lower value; B-score at 10 µM; 310,000 compounds, 1.3% hits;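 active = calcium-response B-score plate-corrected more than 3 library SD below zero, starting fluorescence within 5 deviations, no agonist response on first addition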;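 note: peak minus trough fluorescence over baseline after final BAM8-22 challenge near maximal dose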
Target sequence (Q96LB2 whole entry, looked up): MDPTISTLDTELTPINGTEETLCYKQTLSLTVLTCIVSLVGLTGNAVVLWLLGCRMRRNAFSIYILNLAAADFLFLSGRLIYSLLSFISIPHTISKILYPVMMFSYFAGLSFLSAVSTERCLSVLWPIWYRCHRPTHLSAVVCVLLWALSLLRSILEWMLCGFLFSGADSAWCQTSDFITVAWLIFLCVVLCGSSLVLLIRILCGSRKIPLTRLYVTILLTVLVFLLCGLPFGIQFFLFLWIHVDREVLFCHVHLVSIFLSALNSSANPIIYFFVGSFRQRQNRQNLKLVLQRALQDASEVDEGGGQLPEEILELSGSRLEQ
RGS4 pot: potentiators or activators of RGS4 | B-score at 10 µM | AID 463111 | 310,000 compounds, 0.92% hits | HEK293 M3R/inducible RGS4, carbachol calcium flux Fluo4; stronger effect = lower value;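 active = B-score of the integrated calcium signal more than 4 SD below the library mean, with starting fluorescence not abnormally high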;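 note: negative B-score means reduced calcium response which marks RGS4 activation or potentiation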
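Also added: carbachol at ECmax as muscarinic agonist stimulus; Assay system: HEK293 cells with stable M3R and inducible RGS4; Timing: overnight RGS4 induction, 30 min dye load 37 °C, 20 min compound RT; Measured by: Fluo4-AM (2 µM) calcium-flux fluorescence, kinetic read.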
MrgX1 ag: human MrgX1 receptor agonism, primary screen | AID 588627 | 310,000 compounds, 0.44% hits | Q96LB2 | B-score at 10 µM | MrgX1-HEK293 cells, Fluo-4 calcium fluorescence, agonist mode; stronger effect = higher value;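 active = calcium response B-score plate-corrected fluorescence ratio at least 3 library SD, with starting fluorescence B-score inside 5 SD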
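Material: HEK293 cells stably expressing human MrgX1 receptor | Quantity: 15,000 cells per well | Times: Cells plated overnight, dye loaded 0.5 h 37 °C, 0.5 h room temperature | Measured by: Kinetic Fluo-4 NW fluorescence of intracellular calcium | Control set: Positive and negative controls per plate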
RGS4 inh: human RGS4 inhibition. P49798. HEK293 M3R/RGS4 inducible, Fluo-4 calcium flux; stronger effect = higher value; triggered by carbachol at its EC20. AID 463165. 310,000 compounds, 0.45% hits. B-score at 10 µM;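 active = B-score, a plate-corrected calcium signal, over three deviations above library mean, with baseline fluorescence within five deviations of library mean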;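 note: RGS4 expression induced by doxycycline in cells with stable M3 receptor; B-score is computed from the integrated fluorescence ratio over baseline after carbachol; higher B-score means a larger calcium signal and so more RGS4 inhibition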
Target sequence (P49798 whole entry, looked up): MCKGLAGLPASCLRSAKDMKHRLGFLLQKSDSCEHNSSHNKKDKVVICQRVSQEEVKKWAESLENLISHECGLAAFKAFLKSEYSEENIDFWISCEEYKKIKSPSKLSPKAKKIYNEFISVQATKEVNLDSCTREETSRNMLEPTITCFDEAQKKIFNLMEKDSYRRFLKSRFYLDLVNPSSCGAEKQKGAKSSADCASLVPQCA
MrgX1 allo act: allosterically activates human MrgX1 receptor signaling. Q96LB2. MrgX1-HEK293, Fluo-4 calcium flux, FDSS; stronger effect = higher value. B-score at 10 µM. 310,000 compounds, 0.63% hits. AID 588675;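 active = plate-corrected calcium response at least 3 library SD above typical, normal starting fluorescence, not activating the receptor alone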;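 note: compound read alongside a low EC10 to EC30 dose of BAM8-22 agonist; peak minus trough fluorescence over baseline measured at the second addition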
MrgX1 ant reconf: human MrgX1 receptor antagonism, re-confirmation screen. shares compounds with MrgX1 antag. MrgX1-HEK293, BAM8-22 calcium flux, Fluo-4; stronger effect = lower value. remaining BAM8-22 calcium response % of control (stronger effect = lower value), % at 10 µM. 2,300 compounds, 19% hits;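 active = remaining agonist calcium response no higher than 100% minus 3 SD of agonist-only control wells, with starting fluorescence near control levels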;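 note: agonist BAM8-22 given at a near maximal EC90 to ECmax level; peak minus minimum fluorescence divided by baseline after agonist addition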
HEK293 Ca flux: activity in parental HEK293 cells lacking MrgX1; shares compounds with MrgX1 antag; Fluo-4 calcium fluorescence, FDSS; fluorescence ratio F(max-min)/F0 at 10 µM; 4,000 compounds, 2% hits;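 active = duplicate-averaged calcium fluorescence ratio at least three times the standard deviation of buffer wells, a nonspecific response in parental cells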
HEK293 Ca counter: activity in parental HEK293 cells without MrgX1; shares compounds with MrgX1 antag; parental HEK293 calcium flux, Fluo-4 fluorescence ratio; stronger effect = higher value; fluorescence ratio F(max-min)/F0 at 10 µM; 4,000 compounds, 0.4% hits; AID 624114;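 active = calcium fluorescence ratio, averaged over duplicates, at least 3 SD of the buffer-well ratio, meaning a nonspecific response in receptor-free cells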;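 note: untransfected parental HEK293 lacking MrgX1 used as counterscreen for MrgX1 allosteric activators; fluorescence change taken during the second addition on a kinetic imager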
HEK293 Ca cntr2: MrgX1 activator counter-screen hit in parental HEK293 cells. shares compounds with MrgX1 antag. 4,000 compounds, 8.7% hits. Fluo-4 calcium fluorescence (FDSS); stronger effect = higher value. fluorescence ratio F(max-min)/F0 at 10 µM;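 active = calcium fluorescence ratio at least three times the spread of buffer wells, meaning a non-specific response in parental cells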
A number is an active result; 0 = inactive; - = not tested or not shown. Rows were chosen to be rich in hits. Some 3.5% of all compounds tested hit in one or more screens of this group.

SMILES	MrgX1 antag	RGS4 pot	MrgX1 ag	RGS4 inh	MrgX1 allo act	MrgX1 ant reconf	HEK293 Ca flux	HEK293 Ca counter	HEK293 Ca cntr2
CN1CCN(C(=S)Nc2cccc(Cl)c2)CC1	-4.91	0	0	0	0	0	0	0	0
CC(=O)NC(=S)Nc1ccc(S(=O)(=O)N(C)Cc2ccccc2)cc1	0	0	0	0	0	-	-	-	-
O=c1c2c3n(c(=S)nc2[nH]n1-c1ccccc1)CCCCC3	0	0	0	0	0	-	-	-	-
CC1CCCC(C)N1C(=O)COc1ccc(C(=O)Nc2ccccc2N2CCOCC2)cc1 (centres undefined)	0	0	0	0	0	-	-	-	-
COCCN(C(=O)CCl)C(C(=O)NC1CCCCC1)c1ccccc1C (centres undefined)	0	0	0	0	0	-	-	-	-
CCOC(=O)c1c(NC(=O)COC(=O)c2ccc(C)s2)sc2c1CC(C)(C)NC2(C)C	0	0	0	0	0	-	-	-	-
O=C(COC(=O)c1ccccc1Br)Nc1ccc2[nH]c(=O)[nH]c2c1	0	0	0	0	0	-	-	-	-
O=C(/C(=C(\O)c1ccccc1)c1ncc[nH]1)c1ccccc1	-9.7	0	0	0	0	0	0	0	0
Cc1ccc(C(C(=O)NC2CCCC2)N(Cc2ccc(F)cc2)C(=O)c2csnn2)o1 (centres undefined)	-4.57	0	0	0	0	0	0	0	0
C=CCn1c(SCC(=O)Nc2ccc(S(N)(=O)=O)cc2)nnc1-c1cnccn1	0	0	0	0	0	-	-	-	-
Cc1c(O)ccc2c(CC(=O)N[C@@H](Cc3ccccc3)C(=O)O)cc(=O)oc12	-4.89	0	0	0	0	83.6%	0	0	0
COC(=O)C1=C(C)NC(=O)C1(Nc1ccc(Cl)cn1)C(F)(F)F (centres undefined)	-4.64	0	0	0	0	0	0	0	0
c1ccc(CN2CCN(c3ncnc4c3[nH]c3ccccc34)CC2)cc1	-6.07	0	0	0	0	53.1%	0	0	0
CCOC(=O)C1CCCN(S(=O)(=O)c2nc3nc(C)cc(C)n3n2)C1 (centres undefined)	-5.8	0	0	0	0	0	0	0	0
O=C(NCc1ccccn1)c1ccc(OC2CCN(Cc3ccc(Cl)s3)CC2)cc1	0	0	0	0	0	-	-	-	-
CC1(c2ccc(C#N)cc2)NC(=O)N(CC(=O)Nc2cc(S(=O)(=O)N3CCOCC3)ccc2Cl)C1=O (centres undefined)	-7.3	0	0	0	0	0	0	0	0
Nc1ncc2c(n1)-c1ccccc1CC2	-4.8	0	0	0	0	0	0	0	0
COc1ccc(NC(=O)Cc2coc3ccc4ccccc4c23)cc1S(=O)(=O)N1CCOCC1	-6.7	0	0	0	0	0	0	0	0
O=[N+]([O-])CC(c1ccccc1)c1c[nH]c2ccccc12 (centres undefined)	0	0	0	0	0	-	-	-	-
CCN1C(=O)C(NC(C)=O)c2cc(OC)ccc21 (centres undefined)	0	0	0	0	0	-	-	-	-
C/C(N)=C(/C#N)C(=O)COC(=O)COc1ccc(Cl)cc1C	0	0	0	0	0	-	-	-	-
COc1ccc(CN2C3CCCC2CC(NC(=O)Nc2cccc(C)c2)C3)cc1 (centres undefined)	-7.9	0	0	0	0	72%	0	0	0
CCCn1c(-c2cccs2)nc2ccccc21	0	0	0	0	0	-	-	-	-
N#Cc1cnn2ccc(-c3ccc4c(c3)CCC4)nc12	0	0	0	0	0	-	-	-	-
COc1ccccc1NC(=O)N1CCCC1C(=O)NCc1ccccc1 (centres undefined)	-5.7	0	0	0	0	0	0	0	0
SMILES	MrgX1 antag	RGS4 pot	MrgX1 ag	RGS4 inh	MrgX1 allo act	MrgX1 ant reconf	HEK293 Ca flux	HEK293 Ca counter	HEK293 Ca cntr2
Cc1ccnc(NS(=O)(=O)c2ccc(NC(=O)Cc3ccccc3)cc2)n1	0	0	0	0	0	-	-	-	-
CCOC(=O)N1CCN(C(=O)CCCn2c(=O)[nH]c3ccccc3c2=O)CC1	-7.4	0	0	0	0	0	0	0	0
O=C(Cc1ccccc1)NCC(=O)N/N=C/c1ccc(Cl)cc1	0	0	0	0	0	-	-	-	-
COC(=O)[C@H](Cc1ccccc1)NC(=O)NCc1ccc(C)cc1	0	0	0	0	0	-	-	-	-
O=C(Cc1cccs1)Nc1nnc(SCC(=O)N2CCCCC2)s1	0	0	0	0	0	-	-	-	-
Cc1ccc(C)c(S(=O)(=O)N2CCN(C(=O)Cn3[nH]c(=O)c4ccccc4c3=O)CC2)c1	0	0	0	0	0	-	-	-	-
Cc1ccc(S(=O)(=O)N2CCCC2CNC(=O)C(=O)NC2CCCC2)cc1 (centres undefined)	0	0	0	0	0	-	-	-	-
CC(C)[C@H](NC(=O)N1c2ccccc2NC(=O)[C@@H]1C(C)C)C(=O)N[C@@H](Cc1c[nH]c2ccccc12)C(=O)O	0	0	0	0	0	-	-	-	-
CCc1cccc(C)c1NC(=S)NCc1ccc2[nH]c(C)cc2c1	-9.1	0	0	0	0	0	0	0	0
CCOC(=O)c1cc(-c2cccnc2)nn1-c1ccccc1	0	0	0	0	0	-	-	-	-
Cc1ccc2oc(C(=O)Nc3nnc(C)s3)c(C)c2c1	-4.7	0	0	0	0	0	0	0	0
CN(C(=O)COc1ccc(-c2nnco2)cc1)C1CCS(=O)(=O)C1 (centres undefined)	0	0	0	0	0	-	-	-	-
CC(=O)c1c(C)[nH]c(C(=O)Nc2nc(-c3ccc(-c4ccccc4)cc3)cs2)c1C	-12	0	0	0	0	52%	0	0	0
OCCC1CN(C/C=C/c2ccco2)CCN1Cc1ccccc1 (centres undefined)	-5.16	0	0	0	0	0	0	0	0
COCC(C)NC(=O)c1cc(-c2ccc(O)cc2)on1 (centres undefined)	-6	0	0	0	0	0	0	0	0
Cc1cc(NC2CCCC2)n2ncc(-c3ccccc3)c2n1	0	0	0	0	0	-	-	-	-
N#Cc1cc(NC2CCCC2)c([N+](=O)[O-])cc1C#N	-12	0	0	0	0	0	0	0	0
Cc1ccc(C(=O)C2=C(O)C(=O)N(Cc3cccnc3)C2c2ccc(Br)cc2)o1 (centres undefined)	-11	0	0	0	0	0	0	0	0
CCOc1ccccc1NS(=O)(=O)c1ccc(-c2cnc(C3CC3)o2)cc1	0	0	0	0	0	-	-	-	-
O=C(c1ccc(S(=O)(=O)N2CCOCC2)cc1)N1CCN(c2cccc(Cl)c2)CC1	0	0	0	0	0	-	-	-	-
